High-throughput results deposited in PubChem by several laboratories.
TAAR1 ag: human TAAR1 agonism; Q96RJ0; CHO RD-HGA16 TAAR1, Fluo-8 calcium fluorescence; vehicle wells 0%, saturating PEA agonist 100%; activation, % at 3 µM; 360,000 tested, 0.99% active; AID 624467;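 active means activation above the mean activation of all test compounds in the run plus 3 SD, cut at about 38% in these data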
Target sequence (Q96RJ0 whole entry, looked up): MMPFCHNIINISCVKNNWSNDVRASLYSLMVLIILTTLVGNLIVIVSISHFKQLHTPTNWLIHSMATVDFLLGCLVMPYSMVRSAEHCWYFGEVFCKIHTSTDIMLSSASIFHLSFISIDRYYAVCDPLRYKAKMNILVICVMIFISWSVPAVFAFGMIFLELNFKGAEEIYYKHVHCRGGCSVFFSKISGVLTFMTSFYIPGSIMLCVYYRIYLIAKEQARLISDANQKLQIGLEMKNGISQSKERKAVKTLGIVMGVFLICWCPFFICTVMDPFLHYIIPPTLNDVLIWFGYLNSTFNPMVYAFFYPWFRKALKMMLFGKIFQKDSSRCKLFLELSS
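test system = CHO RD-HGA16 cells carrying human TAAR1 plus Gα16 | schedule = 17-24 h seeding, 75 min 37 °C dye, 30 min RT | compound dosing = 3 µM single concentration | control set = DMSO and PEA EC100 | replicates = n 1 | signal = Fluo-8 fluorescence, 5 s baseline then 140 s kinetic read | measure = percent activation vs PEA EC100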
B2AR ag: agonists of human beta-2 adrenergic receptor inducing internalization; response, % (no concentration beside the values); Am2.2-beta2AR cells, FAP receptor internalization, flow cytometry; 340,000 tested, 0.43% active; AID 504454; P07550;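 active means response above a set limit, near 3 SD of response in nonfluorescent compounds, cut at about 42% in these data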
Target sequence (P07550 whole entry, looked up): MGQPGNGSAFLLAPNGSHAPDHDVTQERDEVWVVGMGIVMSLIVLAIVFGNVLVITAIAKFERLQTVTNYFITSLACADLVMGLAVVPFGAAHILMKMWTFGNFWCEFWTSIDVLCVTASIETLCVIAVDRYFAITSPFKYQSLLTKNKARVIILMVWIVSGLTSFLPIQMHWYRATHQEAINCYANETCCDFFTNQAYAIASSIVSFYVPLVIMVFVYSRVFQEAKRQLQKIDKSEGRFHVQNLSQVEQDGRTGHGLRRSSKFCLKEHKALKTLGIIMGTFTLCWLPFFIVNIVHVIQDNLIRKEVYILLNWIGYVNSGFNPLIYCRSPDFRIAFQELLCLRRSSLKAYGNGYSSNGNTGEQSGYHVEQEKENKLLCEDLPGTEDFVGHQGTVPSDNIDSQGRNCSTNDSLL
MC4R ag barr: agonists of human melanocortin 4 receptor (MC4R) beta-arrestin. P32245. U2OS MC4R beta-arrestin complementation, luminescence; percent of melanotan II response, DMSO zero. activation, % at 8.9 µM. 360,000 tested, 0.98% active. AID 540308;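 active means activation above a per-plate cutoff, the mean activation of sample wells on that plate plus 3 SD, cut at about 8% in these data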
MC4R antag cAMP: blocks human MC4R cAMP signaling | P32245 | MC4R-expressing cells, MTII-stimulated cAMP, LANCE TR-FRET | inhibition, % at 6.5 µM | 360,000 tested, 0.48% active;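 active means inhibition above its plate's cutoff, the mean of tested wells on that plate plus 3 SD, cut at about 29% in these data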;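 further: 0% = Melanotan II alone and 100% = Melanotan II plus saturating MCL0020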
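System: U2OS-MC4R stable cell line; Technique: Eu-cAMP/anti-cAMP TR-FRET, emission 671 nm; Repeats: single well per compound; Also added: Melanotan II; Dosing: one concentration, 6.5 µM nominal; Schedule: 30-min compound, 1-h challenge, 1-h detection, room temperature.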
HTR2A ag: mouse HTR2A agonism via beta-arrestin recruitment | CHO-K1 mHTR2A beta-arrestin complementation, luminescence; percent of 30 µM serotonin response | activation, % at 7.6 µM | 360,000 tested, 0.66% active | AID 624169;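 active means activation above a run cutoff, the mean activation of all tested compounds plus 3 SD, cut at about 14% in these data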;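 further: 0% = plate median of compound wells and 100% = 30 µM serotonin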
TAAR1 antagonist: human TAAR1 antagonism; Q96RJ0; CHO RD-HGA16 TAAR1, Fluo-8 calcium fluorescence, antagonist; inhibition, % at 3 µM; 360,000 tested, 1.5% active; AID 624466;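 active means inhibition above a per-plate cutoff, the mean inhibition of test compounds on that plate plus 3 SD, cut at about 49% in these data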;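 further: 0% = DMSO plus EC80 beta-PEA response and 100% = DMSO alone without agonist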
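test system = CHO RD-HGA16 cells bearing hTAAR1 | replication = singlicate | controls = DMSO-only wells and EC80 β-PEA-stimulated wells | reagent = EC80 β-phenethylamine stimulus | read-out basis = percent inhibition of PEA-evoked calcium signal, max/basal emission ratio | schedule = seeding 17-24 h prior, 75-min 37 °C, 30-min RT dye loading | signal = kinetic Fluo-8 calcium fluorescence measurement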
U2OS cAMP counter: counter-screen for MC4R antagonists: nonselective cAMP signaling inhibitors | shares compounds with MC4R antag cAMP | parental U2OS, forskolin cAMP, LANCE TR-FRET | inhibition, % at 6.5 µM | 1,600 tested, 26% active;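 active means mean inhibition over triplicates above the low-control well mean plus 3 SD, set per campaign, cut at about 13% in these data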;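 further: signal is single emission at 671 nm which falls as cellular cAMP rises; 0% = forskolin-stimulated wells and 100% = buffer without forskolin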
MC4R antag conf: human MC4R cAMP antagonism confirmation | AID 602195 | 1,600 tested, 27% active | inhibition, % at 6.5 µM | shares compounds with MC4R antag cAMP | MC4R-expressing cells, MTII-stimulated cAMP, TR-FRET; in the data active means inhibition above about 29%;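 further: 0% = agonist stimulated wells alone and 100% = agonist stimulated wells plus saturating reference antagonist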
The depositor's hits bear a star; x = not tested or not shown; ! = a repeat was not active. Only some compounds are listed: those with a hit (about 4.3% of all), similar ones and a draw of the others.

SMILES	TAAR1 ag	B2AR ag	MC4R ag barr	MC4R antag cAMP	HTR2A ag	TAAR1 antagonist	U2OS cAMP counter	MC4R antag conf
O=C(CCS(=O)(=O)c1ccc2c(c1)NC(=O)CS2)NCCc1ccc(Cl)cc1	4.7	9.6	-0.1	-3.5	-5.1	-3.4	x	x
O=S(=O)([O-])CCC[N+]1(CC#Cc2ccccc2)CCCCC1	5.6	0.1	-0.1	35.5*	3.7	5.0	-0.6	4.3
O=C(Nc1nnc(SCc2ccc(F)cc2)s1)c1cnccn1	14.7	-3.6	-0.1	31.9*	-2.2	-8.7	-4.1	-10.8
Cc1ccc2c(c1)c1c3n2CCN(C(=O)CCl)C3CCC1 (centres undefined)	-1.8	4.3	0.7	38.4*	2.8	-5.5	5.4	29.0*
CCN(CC)C(=O)CCCc1c[nH]c2ccccc12	3.8	-1.3	1.1	32.1*	-2.7	5.5	1.2	-11.3
CCC(Sc1nc2ccsc2c(=O)n1Cc1ccc(C(=O)O)cc1)C(=O)Nc1cc(Cl)ccc1C (centres undefined)	4.4	x	-1.7	36.7*	-5.0	-11.2	0.7	2.5
CC(C)(C)OC(=O)C[C@H]1C/C=C\C[C@@H](CC(=O)N[C@H](CO)Cc2ccccc2)C(=O)NC[C@H](c2ccccc2)OC1=O	7.0	-6.1	-0.7	3.2	4.0	19.8	x	x
CCOc1ccc(C(=O)N2CCN(C(=O)c3ccco3)CC2)cc1OCC	3.7	1.2	0.5	-1.3	2.0	5.3	x	x
Cn1cc(CN2C[C@H]3CC[C@H]2C3)c(-c2ccccc2F)n1	4.0	2.7	0.7	28.6*	1.2	-6.4	1.0	-0.8
C=CCCC(=O)N1C[C@H]2CON(C)[C@H]2C[C@H]1c1ccc(-n2ccnc2)cc1	-0.9	x	x	x	5.9	1.7	x	x
CC(C)(C)NS(=O)(=O)c1ccc(NC(=O)C2CC(=O)N(CCc3ccc(F)cc3)C2)cc1 (centres undefined)	5.5	14.8	-0.5	9.5	-7.4	-9.6	x	x
CC(=O)Nc1ccc(NC(=O)CSc2nnc(NC(=O)c3cccc(F)c3)s2)cc1	1.1	1.7	-2.7	4.7	-3.5	14.6	x	x
CSCCC(NC(=O)c1ccc([N+](=O)[O-])cc1Cl)C(=O)OCC(=O)C12CC3CC(CC(C3)C1)C2 (centres undefined)	1.8	-4.9	1.9	33.1*	3.3	-2.1	-3.2	1.8
Cc1ccc(S(=O)(=O)Nc2ccccc2OC(C(=O)OC(C)(C)C)C(=O)OC(C)(C)C)cc1	-0.9	x	x	x	-8.0	-4.5	x	x
COc1ccc(N2CCN(C(=O)CN(c3ccc(OC)cc3)S(=O)(=O)c3ccccc3)CC2)cc1	-2.4	1.6	-0.8	11.9	-6.5	-12.3	x	x
COc1ccc(CN2CC(C(=O)NCCCN3CCCC(C)C3)CC2=O)cc1 (centres undefined)	3.1	-4.7	0.1	33.7*	3.9	-9.2	-1.4	-4.1
CCCCC(CC)CN=C(N)NC(N)=NCCCCCCN=C(N)NC(N)=NCC(CC)CCCC (centres undefined)	x	-551.6	3.3	68.9*	15.3*	x	54.9*	89.7*
CC(C)CN1CCN(C(=O)COC(=O)c2ccc(S(C)(=O)=O)c([N+](=O)[O-])c2)CC1	-0.7	x	-1.3	31.0*	-5.5	1.5	23.1*	41.4*
COc1ccc(CN(C(=O)c2snc(C(N)=O)c2N)C(C(=O)NC2CCCC2)c2ccc(OC)c(OC)c2)cc1 (centres undefined)	1.6	-0.9	0.9	-0.1	-2.0	9.3	x	x
CCN(CC(=O)Nc1ccc2c(c1)OCCO2)C(=O)c1ccc(C)c(S(=O)(=O)N2CCOCC2)c1	-0.4	-3.1	-2.2	-0.5	0.2	-22.0	x	x
NC(=O)C1CCCN(Cc2ccc3ccccc3c2)C1 (centres undefined)	1.4	-7.4	-1.3	-1.9	-1.8	-19.1	x	x
CC1Cc2ccccc2N1S(=O)(=O)c1cccc(C(=O)NCc2ccco2)c1 (centres undefined)	-1.3	0.1	-0.2	7.7	-7.0	-1.9	x	x
N#CC(C#N)=C1C=CC=CN1/C(=C\c1ccco1)C(=O)c1ccccc1	9.8	60.4*	-2.9	37.9*	-5.8	11.1	13.7*	25.5
Cc1ccc(CNC(=O)COC(=O)c2cc3c(s2)CCC(C)C3)cc1 (centres undefined)	-0.8	-0.9	2.3	15.5	0.7	-14.9	x	x
Cc1ccc(-c2cc(C(=O)N3CCOCC3)c3cc(C)ccc3n2)cc1	11.6	11.4	1.2	4.5	-3.0	38.5	x	x
SMILES	TAAR1 ag	B2AR ag	MC4R ag barr	MC4R antag cAMP	HTR2A ag	TAAR1 antagonist	U2OS cAMP counter	MC4R antag conf
Cc1c(NS(=O)(=O)c2cccs2)cccc1-c1nc2cccnc2s1	2.0	-0.2	0.3	8.4	-1.2	-7.1	x	x
O=S(=O)(Nc1cc(Sc2ncn[nH]2)c(O)c2ccccc12)c1ccccc1	33.6	32.2	-1.8	52.8*	0.9	39.7	10.5	7.9
Cc1c(C(=O)NCc2cccc(C(F)(F)F)c2)sc(=O)n1Cc1cccc(F)c1	3.9	x	1.4	1.9	-4.2	-10.0	x	x
COc1ccc(C2=Nn3c(nnc3-c3ccccc3F)SC2)cc1OC1CCOC1 (centres undefined)	7.0	19.0	-0.6	-54.9	6.5	28.0	x	x
COc1ccc(NC(=O)/C(Cl)=C(/Cl)S(=O)(=O)Cc2ccc(C)cc2)cn1	x	61.8*	-3.6	40.4*	-6.8	x	37.7*	37.0*
C=C(C)CNC(=S)N/N=C/c1ccc([N+](=O)[O-])cc1	17.5	-2.4	-0.1	30.2*	3.5	-15.2	-0.5	1.6
Cc1ccc(NC(=O)c2cc(-c3ccc(C)c(C)c3O)n[nH]2)cc1C	0.7	-5.2	2.0	3.2	-3.0	13.1	x	x
COc1ccc2c(C=Nc3c(C)n(C)n(-c4ccccc4)c3=O)c(O)n(Cc3ccco3)c(=O)c2c1	0.7	-0.6	-1.7	37.0*!	-2.1	8.5	2.1	0.6
O=C(NCc1ccco1)/C(=C/c1ccc(C(F)(F)F)cc1)c1nc2ccccc2[nH]1	1.4	-11.7	2.5	17.7	-6.3	-5.9	x	x
CCn1c(COc2ccccc2)nnc1SCc1ccc(C#N)cc1	4.9	0.1	0.9	-2.1	6.3	-12.5	x	x
Cc1ccc(-c2cn3cccnc3n2)cc1NC(=O)c1cccs1	0.1	-6.9	1.7	30.0*	4.7	6.4	-4.9	-15.3
O=C(Oc1cncc(Cl)c1)c1sccc1Cl	-1.6	10.8	2.6	32.8*	0.4	-23.4	-1.4	-9.4
CCCC(C(=O)Nc1ccc(C)c(S(=O)(=O)N2CCOCC2)c1)c1ccccc1 (centres undefined)	0.4	-4.1	-2.1	10.4	-3.6	-56.1	x	x
O=C(COC(=O)c1cc(S(=O)(=O)N2CCOCC2)ccc1O)Nc1cc(S(=O)(=O)N2CCCC2)ccc1Cl	2.0	9.2	0.7	30.4*	8.1	-31.6	4.0	8.4
